Source: ChEMBL document CHEMBL3351902, “Design and synthesis of novel spin-labeled camptothecin derivatives as potent cytotoxic agents” (Bioorg Med Chem, 2014)

Experiments:
Format in all cases: functional, cell-based
[1] = system: A549; assay: Cytotoxicity against human A549 cells after 72 hrs by SRB assay
[2] = system: MDA-MB-231; assay: Cytotoxicity against human MDA-MB-231 cells after 72 hrs by SRB assay
Summary of the method: (§1)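 Cells grown in RPMI-1640 with 2 mM L-glutamine, 25 mM HEPES, 10% heat-inactivated FBS, penicillin/streptomycin and amphotericin B, 5% CO2. Seeded at 4.0–7.5 × 10^3 cells/well into medium containing graded sample concentrations, 72 h at 37 °C. Fixed with 10% TCA for 30 min, stained 0.04% SRB for 30 min, dye solubilized in 10 mM Tris base, absorbance at 515 nm. Triplicate runs with duplicate samples, mean IC50 ± SD.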

[3] = system: KB; assay: Cytotoxicity against human KB cells after 72 hrs by SRB assay
[4] = Cytotoxicity against human KBVIN cells after 72 hrs by SRB assay; summary of the method: as §1

Row | Structure (SMILES) | IC50 [1] | IC50 [2] | IC50 [3] | IC50 ([4]; kbvin) | IC50 ([4]; Homo sapiens, KBVIN, 72 h)
1 | CC[C@@]1(OC(=O)CN/C(CCOC2CC(C)(C)N([O])C(C)(C)C2)=N/S(=O)(=O)c2ccc(F)cc2)C(=O)OCc2c1cc1n(c2=O)Cc2cc3ccccc3nc2-1 | 86 nM | 270 nM | 120 nM | 100 nM | 
2 | CC[C@@]1(OC(=O)CN/C(CCOC2CC(C)(C)N([O])C(C)(C)C2)=N/S(C)(=O)=O)C(=O)OCc2c1cc1n(c2=O)Cc2cc3ccccc3nc2-1 | 59 nM | 110 nM | 71 nM | 90 nM | 
3 | CC[C@@]1(OC(=O)[C@@H](C)N/C(CCOC2CC(C)(C)N([O])C(C)(C)C2)=N/S(=O)(=O)c2ccc(C)cc2)C(=O)OCc2c1cc1n(c2=O)Cc2cc3ccccc3nc2-1 | 450 nM | 530 nM | 560 nM | 250 nM | 
4 | CC[C@@]1(OC(=O)CN/C(CCOC2CC(C)(C)N([O])C(C)(C)C2)=N/S(=O)(=O)c2ccc(Cl)cc2)C(=O)OCc2c1cc1n(c2=O)Cc2cc3ccccc3nc2-1 | 63 nM | 190 nM | 73 nM | 84 nM | 
5 | CC[C@@]1(OC(=O)CN/C(CCOC2CC(C)(C)N([O])C(C)(C)C2)=N/S(=O)(=O)c2cccs2)C(=O)OCc2c1cc1n(c2=O)Cc2cc3ccccc3nc2-1 | 63 nM | 110 nM | 63 nM | 83 nM | 
6 | CC[C@@]1(OC(=O)CN/C(CCOCC2=CC(C)(C)N([O])C2(C)C)=N/S(C)(=O)=O)C(=O)OCc2c1cc1n(c2=O)Cc2cc3ccccc3nc2-1 | 62.9 nM | 103 nM | 82.3 nM | 83.4 nM | 
7 | CC[C@@]1(OC(=O)[C@@H](CC(C)C)N/C(CCOC2CC(C)(C)N([O])C(C)(C)C2)=N/S(=O)(=O)c2ccc(C)cc2)C(=O)OCc2c1cc1n(c2=O)Cc2cc3ccccc3nc2-1 | 610 nM | 840 nM | 700 nM | 740 nM | 
8 | CC[C@@]1(OC(=O)CN/C(CCOC2CC(C)(C)N([O])C(C)(C)C2)=N/S(=O)(=O)CC)C(=O)OCc2c1cc1n(c2=O)Cc2cc3ccccc3nc2-1 | 55 nM | 80 nM | 59 nM | 57 nM | 
9 | CC[C@@]1(OC(=O)[C@H](N/C(CCOC2CC(C)(C)N([O])C(C)(C)C2)=N/S(=O)(=O)c2ccc(C)cc2)C(C)C)C(=O)OCc2c1cc1n(c2=O)Cc2cc3ccccc3nc2-1 | > 1000 nM | > 1000 nM | > 1000 nM | > 1000 nM | 
10 | CC[C@@]1(OC(=O)CN/C(CCOCC2=CC(C)(C)N([O])C2(C)C)=N/S(=O)(=O)c2ccc(F)cc2)C(=O)OCc2c1cc1n(c2=O)Cc2cc3ccccc3nc2-1 | 77 nM | 140 nM | 120 nM | 95 nM | 
11 | CC[C@@]1(O)C(=O)OCc2c1cc1n(c2=O)Cc2cc3c(CN(C)C)c(O)ccc3nc2-1 [TOPOTECAN] |  |  |  |  | 400 nM
12 | CCCCS(=O)(=O)/N=C(\CCOC1CC(C)(C)N([O])C(C)(C)C1)NCC(=O)O[C@]1(CC)C(=O)OCc2c1cc1n(c2=O)Cc2cc3ccccc3nc2-1 | 62 nM | 230 nM | 75 nM | 95 nM | 
13 | CC[C@@]1(OC(=O)CN/C(CCOCC2=CC(C)(C)N([O])C2(C)C)=N/S(=O)(=O)c2ccc(OC)cc2)C(=O)OCc2c1cc1n(c2=O)Cc2cc3ccccc3nc2-1 | 90 nM | 180 nM | 130 nM | 150 nM | 
14 | CC[C@@]1(OC(=O)CN/C(CCOCC2=CC(C)(C)N([O])C2(C)C)=N/S(=O)(=O)c2ccc(C)cc2)C(=O)OCc2c1cc1n(c2=O)Cc2cc3ccccc3nc2-1 | 74 nM | 120 nM | 91 nM | 94 nM | 
15 | CC[C@@]1(OC(=O)CN/C(CCOC2CC(C)(C)N([O])C(C)(C)C2)=N/S(=O)(=O)c2ccc([N+](=O)[O-])cc2)C(=O)OCc2c1cc1n(c2=O)Cc2cc3ccccc3nc2-1 | 58 nM | 100 nM | 59 nM | 72 nM | 
16 | CC[C@@]1(OC(=O)CN/C(CCOC2CC(C)(C)N([O])C(C)(C)C2)=N/S(=O)(=O)c2ccc(OC)cc2)C(=O)OCc2c1cc1n(c2=O)Cc2cc3ccccc3nc2-1 | 81 nM | 270 nM | 110 nM | 96 nM | 
17 | CC[C@@]1(OC(=O)CN/C(CCOC2CC(C)(C)N([O])C(C)(C)C2)=N/S(=O)(=O)c2ccc3ccccc3c2)C(=O)OCc2c1cc1n(c2=O)Cc2cc3ccccc3nc2-1 | 480 nM | 610 nM | 580 nM | 330 nM | 
18 | CCC(C)[C@@H](N/C(CCOC1CC(C)(C)N([O])C(C)(C)C1)=N/S(=O)(=O)c1ccc(C)cc1)C(=O)O[C@]1(CC)C(=O)OCc2c1cc1n(c2=O)Cc2cc3ccccc3nc2-1 (stereo partly specified) | > 1000 nM | > 1000 nM | > 1000 nM | > 1000 nM | 
19 | CC[C@@]1(OC(=O)CN/C(CCOC2CC(C)(C)N([O])C(C)(C)C2)=N/S(=O)(=O)c2ccc(C)cc2)C(=O)OCc2c1cc1n(c2=O)Cc2cc3ccccc3nc2-1 | 76 nM | 450 nM | 210 nM | 110 nM | 
20 | CC[C@@]1(OC(=O)[C@@H](Cc2ccccc2)N/C(CCOC2CC(C)(C)N([O])C(C)(C)C2)=N/S(=O)(=O)c2ccc(C)cc2)C(=O)OCc2c1cc1n(c2=O)Cc2cc3ccccc3nc2-1 | 170 nM | 500 nM | 310 nM | 100 nM | 
21 | CC[C@@]1(OC(=O)CN/C(CCOCC2CC(C)(C)N([O])C(C)(C)C2)=N/S(=O)(=O)c2ccc(C)cc2)C(=O)OCc2c1cc1n(c2=O)Cc2cc3ccccc3nc2-1 | 62 nM | 91 nM | 80 nM | 84 nM | 
